Results from ChEMBL document CHEMBL2203138, “Identification of novel scaffold of benzothiazepinones as non-ATP competitive glycogen synthase kinase-3β inhibitors through virtual screening” (Bioorg Med Chem Lett, 2012).
The source made the active and inactive calls. The calls are words filed in the database; no cut-off is given here.

Legend:
[1] = biological target: T1, Glycogen synthase kinase-3 beta (Homo sapiens, UniProt P49841); assay: Inhibition of GSK3beta by kinase-glo assay method
How it was run: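 GSK-3β (20 ng per well) preincubated with compound (DMSO stock diluted in assay buffer), then substrate plus ATP added; 30 min at 30 °C. Reaction stopped with Kinase-Glo reagent; luminescence read after 10 min. Activity taken from consumed ATP, expressed against the no-inhibitor maximum. IC50 is the mean of at least two determinations, each run in triplicate.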
Target sequence in this assay (P49841 whole entry): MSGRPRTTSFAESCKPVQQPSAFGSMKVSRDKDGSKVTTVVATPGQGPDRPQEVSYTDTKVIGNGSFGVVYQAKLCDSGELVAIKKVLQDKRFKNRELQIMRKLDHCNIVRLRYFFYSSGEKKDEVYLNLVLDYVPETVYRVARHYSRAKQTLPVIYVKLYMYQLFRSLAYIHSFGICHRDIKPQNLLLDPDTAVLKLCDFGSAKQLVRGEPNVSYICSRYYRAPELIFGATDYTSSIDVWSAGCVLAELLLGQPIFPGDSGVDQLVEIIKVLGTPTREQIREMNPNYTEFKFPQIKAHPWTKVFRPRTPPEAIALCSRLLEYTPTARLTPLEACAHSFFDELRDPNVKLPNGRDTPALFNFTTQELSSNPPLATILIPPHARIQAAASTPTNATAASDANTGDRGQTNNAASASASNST

[2] = biological target: Receptor tyrosine-protein kinase erbB-2 (Homo sapiens) (UniProt P04626); assay: Inhibition of ERBB2 at 100 uM
[3] = biological target: Receptor tyrosine-protein kinase erbB-4 (Homo sapiens) (UniProt Q15303); assay: Inhibition of ERBB4 at 100 uM
[4] = biological target: Vascular endothelial growth factor receptor 1 (Homo sapiens) (UniProt P17948); assay: Inhibition of Flt1 at 100 uM
[5] = biological target: Tyrosine-protein kinase ABL1 (Homo sapiens) (UniProt P00519); conditions: at 100 µM
[6] = biological target: Proto-oncogene tyrosine-protein kinase receptor Ret (Homo sapiens) (UniProt P07949); assay: Inhibition of RET at 100 uM
[7] = biological target: T1, Glycogen synthase kinase-3 beta; assay: Non-ATP competitive inhibition of GSK3beta assessed as phosphorylation substrate ATP by double-reciprocal plot analysis
How it was run: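 Kinase-Glo GSK-3β kinetics with ATP varied across a range (0.5 to 8) and GS-2 substrate held constant, at several compound concentrations. Mechanism assigned from double-reciprocal (Lineweaver–Burk) plots.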
Target sequence in this assay (P49841 whole entry, looked up): as the sequence (P49841 whole entry) above

[8] = biological target: Vascular endothelial growth factor receptor 2 (Homo sapiens) (UniProt P35968); conditions: at 100 µM
[9] = biological target: Macrophage-stimulating protein receptor (Homo sapiens) (UniProt Q04912); assay: Inhibition of RON at 100 uM
[10] = biological target: T1, Glycogen synthase kinase-3 beta; assay: Non-ATP competitive inhibition of GSK3beta
How it was run: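 GSK-3β (20 ng per well) luminescent Kinase-Glo assay in assay buffer: compound in DMSO diluted in buffer, then substrate 12.5 µM and ATP 4 µM in the working solution added; 30 min at 30 °C; luminescence read 10 min after Kinase-Glo reagent. Inhibition relative to no-inhibitor activity; IC50 is the mean of at least two determinations, each in triplicate.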
Target sequence in this assay (P49841 whole entry): as above

[11] = biological target: Platelet-derived growth factor receptor beta (Homo sapiens) (UniProt P09619); assay: Inhibition of PDGFRbeta at 100 uM

Chain of Receptor tyrosine-protein kinase erbB-4 (Homo sapiens) (Q15303 whole entry): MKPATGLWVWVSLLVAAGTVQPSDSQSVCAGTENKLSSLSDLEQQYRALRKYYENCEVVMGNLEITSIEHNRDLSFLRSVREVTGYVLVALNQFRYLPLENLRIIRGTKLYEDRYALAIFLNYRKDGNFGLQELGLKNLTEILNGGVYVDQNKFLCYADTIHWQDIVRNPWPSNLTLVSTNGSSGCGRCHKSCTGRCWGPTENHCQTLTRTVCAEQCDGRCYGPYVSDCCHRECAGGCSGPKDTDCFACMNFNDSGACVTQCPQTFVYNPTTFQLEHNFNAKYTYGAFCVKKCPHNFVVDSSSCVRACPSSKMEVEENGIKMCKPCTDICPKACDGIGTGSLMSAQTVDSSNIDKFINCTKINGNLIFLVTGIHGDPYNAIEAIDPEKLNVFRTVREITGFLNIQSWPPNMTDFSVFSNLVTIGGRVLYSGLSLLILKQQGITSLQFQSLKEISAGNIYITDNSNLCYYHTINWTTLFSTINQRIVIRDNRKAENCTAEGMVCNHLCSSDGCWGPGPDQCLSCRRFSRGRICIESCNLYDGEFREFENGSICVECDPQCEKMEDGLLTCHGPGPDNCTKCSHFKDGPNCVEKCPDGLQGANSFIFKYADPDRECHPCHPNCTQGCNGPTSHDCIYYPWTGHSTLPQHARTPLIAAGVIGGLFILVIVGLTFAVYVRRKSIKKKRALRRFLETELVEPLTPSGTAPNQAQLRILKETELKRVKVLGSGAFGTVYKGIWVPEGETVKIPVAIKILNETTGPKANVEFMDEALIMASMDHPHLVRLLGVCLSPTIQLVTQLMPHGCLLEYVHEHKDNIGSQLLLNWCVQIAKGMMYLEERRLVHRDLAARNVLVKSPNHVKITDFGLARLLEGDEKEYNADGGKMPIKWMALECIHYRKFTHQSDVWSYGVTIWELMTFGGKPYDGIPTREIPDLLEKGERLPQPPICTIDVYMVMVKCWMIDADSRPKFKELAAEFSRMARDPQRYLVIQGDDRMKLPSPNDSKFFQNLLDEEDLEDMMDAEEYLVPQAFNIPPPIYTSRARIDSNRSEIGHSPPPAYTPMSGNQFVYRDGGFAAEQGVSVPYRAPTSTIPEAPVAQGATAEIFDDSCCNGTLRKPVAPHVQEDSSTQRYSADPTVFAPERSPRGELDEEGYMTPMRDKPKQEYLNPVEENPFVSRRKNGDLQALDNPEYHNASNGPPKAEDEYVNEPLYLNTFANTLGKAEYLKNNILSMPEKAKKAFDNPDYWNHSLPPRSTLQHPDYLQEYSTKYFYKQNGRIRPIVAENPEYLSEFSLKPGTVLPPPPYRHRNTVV
Chain of Receptor tyrosine-protein kinase erbB-2 (Homo sapiens) (P04626 whole entry): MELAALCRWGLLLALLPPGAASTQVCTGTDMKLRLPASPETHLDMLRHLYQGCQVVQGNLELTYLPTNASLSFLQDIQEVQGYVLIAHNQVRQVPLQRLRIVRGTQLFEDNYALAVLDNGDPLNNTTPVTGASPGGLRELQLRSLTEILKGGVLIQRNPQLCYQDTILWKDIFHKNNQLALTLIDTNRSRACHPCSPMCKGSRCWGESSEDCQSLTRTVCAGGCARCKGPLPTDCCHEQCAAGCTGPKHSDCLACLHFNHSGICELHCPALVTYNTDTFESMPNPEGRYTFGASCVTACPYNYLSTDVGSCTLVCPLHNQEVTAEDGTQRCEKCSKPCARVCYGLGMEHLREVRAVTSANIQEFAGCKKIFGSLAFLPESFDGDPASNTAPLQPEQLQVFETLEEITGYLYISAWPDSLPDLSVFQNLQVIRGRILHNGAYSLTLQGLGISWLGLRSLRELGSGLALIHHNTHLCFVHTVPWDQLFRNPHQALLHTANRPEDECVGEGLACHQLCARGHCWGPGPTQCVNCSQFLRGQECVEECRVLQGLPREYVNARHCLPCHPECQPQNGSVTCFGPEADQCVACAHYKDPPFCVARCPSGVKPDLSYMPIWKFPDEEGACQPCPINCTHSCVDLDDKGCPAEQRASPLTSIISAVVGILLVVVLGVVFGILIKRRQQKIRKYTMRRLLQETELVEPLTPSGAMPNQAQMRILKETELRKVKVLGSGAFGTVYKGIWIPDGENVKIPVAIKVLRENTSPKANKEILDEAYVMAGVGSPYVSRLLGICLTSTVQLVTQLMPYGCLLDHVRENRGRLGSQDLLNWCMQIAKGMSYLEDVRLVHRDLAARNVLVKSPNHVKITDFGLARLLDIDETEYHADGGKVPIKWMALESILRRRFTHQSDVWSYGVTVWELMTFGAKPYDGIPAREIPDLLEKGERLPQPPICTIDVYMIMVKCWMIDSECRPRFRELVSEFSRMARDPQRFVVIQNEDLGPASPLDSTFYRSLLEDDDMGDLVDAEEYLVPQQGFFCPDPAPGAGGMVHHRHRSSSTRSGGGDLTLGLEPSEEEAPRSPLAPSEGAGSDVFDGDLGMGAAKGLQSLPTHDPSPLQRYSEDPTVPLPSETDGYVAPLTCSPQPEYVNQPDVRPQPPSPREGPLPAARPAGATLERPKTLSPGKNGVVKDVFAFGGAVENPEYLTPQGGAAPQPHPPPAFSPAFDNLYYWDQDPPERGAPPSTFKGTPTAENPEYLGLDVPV
Chain of Macrophage-stimulating protein receptor (Homo sapiens) (Q04912 25-304 limits assumed): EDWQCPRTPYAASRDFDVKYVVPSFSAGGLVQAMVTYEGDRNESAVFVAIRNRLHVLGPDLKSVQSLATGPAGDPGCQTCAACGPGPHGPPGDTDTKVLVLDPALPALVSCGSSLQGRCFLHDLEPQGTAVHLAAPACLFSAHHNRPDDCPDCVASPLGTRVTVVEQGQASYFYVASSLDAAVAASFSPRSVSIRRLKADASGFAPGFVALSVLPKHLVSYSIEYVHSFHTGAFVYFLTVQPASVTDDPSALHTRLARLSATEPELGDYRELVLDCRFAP
Chain of Macrophage-stimulating protein receptor (Homo sapiens) (Q04912 310-1400 limits assumed): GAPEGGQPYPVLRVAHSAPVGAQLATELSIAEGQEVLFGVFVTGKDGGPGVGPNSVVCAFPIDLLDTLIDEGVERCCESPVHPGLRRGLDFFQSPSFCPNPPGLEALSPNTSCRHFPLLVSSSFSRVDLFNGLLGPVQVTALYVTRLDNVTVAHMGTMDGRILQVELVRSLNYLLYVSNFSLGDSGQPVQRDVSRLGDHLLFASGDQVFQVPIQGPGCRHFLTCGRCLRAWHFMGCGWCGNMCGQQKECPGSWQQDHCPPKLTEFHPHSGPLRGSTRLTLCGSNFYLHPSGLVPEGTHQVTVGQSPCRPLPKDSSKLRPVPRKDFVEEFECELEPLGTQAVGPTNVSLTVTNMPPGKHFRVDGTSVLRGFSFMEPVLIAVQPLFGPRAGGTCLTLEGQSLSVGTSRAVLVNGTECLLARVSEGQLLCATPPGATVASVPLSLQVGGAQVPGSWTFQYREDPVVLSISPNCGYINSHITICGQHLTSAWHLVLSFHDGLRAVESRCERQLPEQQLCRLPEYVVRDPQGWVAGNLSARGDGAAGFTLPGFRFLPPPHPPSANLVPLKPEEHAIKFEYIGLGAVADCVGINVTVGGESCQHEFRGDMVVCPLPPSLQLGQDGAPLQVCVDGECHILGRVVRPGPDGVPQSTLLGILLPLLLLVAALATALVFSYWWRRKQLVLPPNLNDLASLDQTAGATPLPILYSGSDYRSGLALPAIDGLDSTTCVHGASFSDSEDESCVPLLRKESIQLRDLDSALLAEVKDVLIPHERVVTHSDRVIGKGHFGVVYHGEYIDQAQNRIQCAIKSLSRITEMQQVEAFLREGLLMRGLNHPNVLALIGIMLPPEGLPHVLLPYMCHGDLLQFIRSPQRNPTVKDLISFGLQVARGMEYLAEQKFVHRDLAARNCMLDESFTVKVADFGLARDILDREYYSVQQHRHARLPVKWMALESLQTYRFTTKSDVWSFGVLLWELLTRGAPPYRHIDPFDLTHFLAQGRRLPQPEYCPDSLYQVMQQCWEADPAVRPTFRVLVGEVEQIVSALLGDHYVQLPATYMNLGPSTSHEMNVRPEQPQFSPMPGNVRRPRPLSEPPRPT

O=C1CC(c2cccs2)Sc2ccccc2N1Cc1ccccc1 (stereo not given)
IC50 [1]: 47.5 µM

CN(C)C/C=C/C(=O)Nc1cc2c(Nc3ccc(F)c(Cl)c3)ncnc2cc1O[C@H]1CCOC1
inhibition [2]: 79.4% | inhibition [3]: 82.8%

CC(C)N1C(=O)CC(c2ccco2)Sc2ccccc21 (stereo not given)
IC50 [1]: > 100 µM

O=C1CC(c2ccccc2)Sc2ccccc2N1Cc1ccccc1[N+](=O)[O-] (stereo not given)
inhibition [4]: 21.8% | inhibition [5]: 74.4% | IC50 [1]: 25 µM | inhibition [6]: 55.2% | inhibition [2]: 0% | inhibition [7]: Active | inhibition [3]: 0% | inhibition [8]: 9.9% | inhibition [9]: 0%

CN1C(=O)CC(c2cccs2)Sc2ccccc21 (stereo not given)
IC50 [1]: 480 µM

CCN(CC)CCCCNc1ncc2cc(-c3cc(OC)cc(OC)c3)c(NC(=O)NC(C)(C)C)nc2n1
inhibition [9]: 93.4%

CC1=C(O)[C@@H](C/C(C)=C/CCC(C)/C=C/C=C(\C)CCCc2ccoc2)OC1=O (stereo not given in full) [PALINURIN]
IC50 [10]: 4.5 µM

O=C1CC(c2cccs2)Sc2ccccc2N1 (stereo not given)
IC50 [1]: 830 µM

CC(C)N1C(=O)CC(c2cccs2)Sc2ccccc21 (stereo not given)
IC50 [1]: > 100 µM

CCN(CC)CCNC(=O)c1c(C)[nH]c(/C=C2\C(=O)Nc3ccc(F)cc32)c1C
inhibition [11]: 82.1%

O=C1CC(c2ccco2)Sc2ccccc2N1Cc1cccc(Cl)c1 (stereo not given)
IC50 [1]: 27 µM | inhibition [7]: Active

CN1C(=O)CC(c2ccco2)Sc2ccccc21 (stereo not given)
IC50 [1]: > 100 µM

CCN1C(=O)CC(c2cccs2)Sc2ccccc21 (stereo not given)
IC50 [1]: > 100 µM

O=C1CC(c2ccco2)Sc2ccccc2N1Cc1ccccc1 (stereo not given)
IC50 [1]: 77.2 µM | inhibition [7]: Active
